From ChEMBL document CHEMBL1123529, “Analogues of substance P. Peptides containing D-amino acid residues in various positions of substance P and displaying agonist or receptor selective antagonist effects” (1986)
“And” between values parts separate entries of the source, which are not always exact repeats. Equal values may be shown once. Where a SMILES comes first, the peptide text is derived from it. [ ]: non-standard residue; d: D form. The star is where a group is joined. Cbz = O=C(OCc1ccccc1)*

Tests used:
[1] = molecular target: Metabotropic glutamate receptor 3 (Rattus norvegicus) (UniProt P31422); experiment: Antagonistic activity against Glutamate receptor in spinal rat cord at concentration of 25 uM.; assay type: functional
Chain of Metabotropic glutamate receptor 3 (Rattus norvegicus) (P31422 23-879 limits assumed): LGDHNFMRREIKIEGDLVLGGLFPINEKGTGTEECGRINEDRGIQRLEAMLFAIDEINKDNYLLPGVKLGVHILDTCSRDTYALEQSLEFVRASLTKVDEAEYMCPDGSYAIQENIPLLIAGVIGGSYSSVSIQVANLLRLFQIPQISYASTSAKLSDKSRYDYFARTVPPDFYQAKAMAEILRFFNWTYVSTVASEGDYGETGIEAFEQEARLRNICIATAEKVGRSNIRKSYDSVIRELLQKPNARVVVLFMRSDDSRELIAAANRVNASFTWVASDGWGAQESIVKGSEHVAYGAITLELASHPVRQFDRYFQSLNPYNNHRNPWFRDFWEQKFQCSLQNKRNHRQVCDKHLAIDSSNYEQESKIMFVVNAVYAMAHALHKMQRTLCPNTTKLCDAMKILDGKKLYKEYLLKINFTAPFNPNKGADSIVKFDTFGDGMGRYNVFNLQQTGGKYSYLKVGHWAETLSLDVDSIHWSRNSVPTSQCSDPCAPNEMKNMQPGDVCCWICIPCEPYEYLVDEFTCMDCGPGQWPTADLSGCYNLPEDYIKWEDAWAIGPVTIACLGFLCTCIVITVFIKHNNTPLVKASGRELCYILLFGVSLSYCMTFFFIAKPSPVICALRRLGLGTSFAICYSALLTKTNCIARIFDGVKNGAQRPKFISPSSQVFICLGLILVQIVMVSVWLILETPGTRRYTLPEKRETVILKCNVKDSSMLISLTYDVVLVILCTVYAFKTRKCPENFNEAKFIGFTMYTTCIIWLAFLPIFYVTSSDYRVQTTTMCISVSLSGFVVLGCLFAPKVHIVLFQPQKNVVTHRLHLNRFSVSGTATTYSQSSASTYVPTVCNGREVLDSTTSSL
In short: (§1)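 Neonatal hemisectioned spinal cord from Wistar rats (Alderley Park strain, 2-7 days old), anaesthetised with intraperitoneal urethane (25% w/v, […]) and then decapitated. Cord superfused with oxygenated medium at 1 mL/min. Agonist (SP, SP(6-11), glutamate or carbachol) applied as 2-mL doses in the superfusate. Antagonist superfused for at least 15 min before agonists were retested. Read-out: % change in ventral root–cord DC potential response amplitude.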

[2] = molecular target: Metabotropic glutamate receptor 3 (Rattus norvegicus) (UniProt P31422); experiment: Antagonistic activity against Glutamate receptor in spinal rat cord at concentration of 5 uM.; assay type: functional; in short: as §1
[3] = molecular target: Metabotropic glutamate receptor 3 (Rattus norvegicus) (UniProt P31422); experiment: Antagonistic activity against Glutamate receptor in rat spinal cord at concentration of 50 uM.; assay type: functional, tissue-based; in short: as §1
[4] = molecular target: Substance-P receptor (Cavia porcellus) (UniProt P30547); experiment: Antagonistic activity against Substance P(6-11) receptor in guinea pig ileum at concentration of 5 uM.; assay type: functional, tissue-based
Chain of Substance-P receptor (Cavia porcellus) (P30547 whole entry): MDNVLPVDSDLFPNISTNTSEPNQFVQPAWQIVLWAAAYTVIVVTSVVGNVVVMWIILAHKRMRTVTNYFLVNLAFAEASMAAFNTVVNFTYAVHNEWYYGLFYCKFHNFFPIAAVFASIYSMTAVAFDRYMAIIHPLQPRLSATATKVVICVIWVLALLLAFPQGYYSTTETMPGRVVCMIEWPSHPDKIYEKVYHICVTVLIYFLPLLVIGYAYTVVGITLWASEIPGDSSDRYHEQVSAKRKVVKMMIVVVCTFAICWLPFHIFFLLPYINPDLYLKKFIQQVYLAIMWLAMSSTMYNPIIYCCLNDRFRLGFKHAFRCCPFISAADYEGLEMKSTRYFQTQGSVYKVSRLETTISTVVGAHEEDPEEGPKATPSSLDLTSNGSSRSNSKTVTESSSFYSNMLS
In short: (§2)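 Distal ileum from Dunkin-Hartley guinea pigs (300-350 g, both sexes) in a Krebs organ bath at 37 °C, gassed with 95% O2/5% CO2. Agonist (SP or SP(6-11)) dose-response curves run on a 3-min cycle with 1-min contact, with and without antagonist. Dose ratio = agonist EC50 with antagonist / EC50 alone. At least two preparations per compound; ratios below 2 taken as insignificant.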

[5] = molecular target: Substance-P receptor (Rattus norvegicus) (UniProt P14600); experiment: Antagonistic activity against Substance P(6-11) receptor in rat spinal cord at concentration of 50 uM.
Chain of Substance-P receptor (Rattus norvegicus) (P14600 whole entry, looked up): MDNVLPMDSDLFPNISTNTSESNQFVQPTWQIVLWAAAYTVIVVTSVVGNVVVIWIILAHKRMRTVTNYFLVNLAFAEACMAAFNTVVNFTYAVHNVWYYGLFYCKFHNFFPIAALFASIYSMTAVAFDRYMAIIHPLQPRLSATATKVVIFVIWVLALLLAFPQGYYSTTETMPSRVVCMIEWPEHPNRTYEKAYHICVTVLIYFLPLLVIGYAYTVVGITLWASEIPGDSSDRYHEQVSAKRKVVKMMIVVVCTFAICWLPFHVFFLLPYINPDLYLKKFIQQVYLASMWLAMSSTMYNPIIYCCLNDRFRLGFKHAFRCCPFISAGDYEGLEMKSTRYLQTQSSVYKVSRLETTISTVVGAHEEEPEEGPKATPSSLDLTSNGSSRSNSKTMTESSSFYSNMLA

[6] = molecular target: Substance-P receptor (Rattus norvegicus) (UniProt P14600); experiment: Antagonistic activity against Substance P(6-11) receptor in rat spinal cord at concentration of 25 uM.
[7] = molecular target: Substance-P receptor (Rattus norvegicus) (UniProt P14600); experiment: Antagonistic activity against Substance P receptor in rat spinal cord at concentration of 5 uM.
[8] = molecular target: Substance-P receptor (Rattus norvegicus) (UniProt P14600); experiment: Antagonistic activity against Substance P(6-11) receptor in rat spinal cord at concentration of 5 uM.
[9] = molecular target: Substance-P receptor (Rattus norvegicus) (UniProt P14600); experiment: Antagonistic activity against Substance P receptor in rat spinal cord at concentration of 25 uM.
[10] = molecular target: Substance-P receptor (Rattus norvegicus) (UniProt P14600); experiment: Antagonistic activity against Substance P receptor in rat spinal cord at concentration of 50 uM.
[11] = molecular target: Metabotropic glutamate receptor 3 (Rattus norvegicus) (UniProt P31422); experiment: Antagonistic activity against Glutamate receptor in rat spinal cord at concentration of 10 uM.; assay type: functional, tissue-based
In short: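 Cord superfused with oxygenated medium at 1 mL/min. Agonist (SP, SP(6-11), glutamate or carbachol) applied as 2-mL doses in the superfusate. Antagonist superfused for at least 15 min before agonists were retested. Read-out: % change in ventral root–cord DC potential response amplitude.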

[12] = molecular target: Substance-P receptor (Rattus norvegicus) (UniProt P14600); experiment: Antagonistic activity against Substance P(6-11) receptor in rat spinal cord at concentration of 10 uM.
[13] = molecular target: Substance-P receptor (Cavia porcellus) (UniProt P30547); experiment: Evaluated in vitro for percent agonist activity in guinea pig ileum (substance P receptor); assay type: functional, tissue-based
[14] = molecular target: Metabotropic glutamate receptor 3 (Rattus norvegicus) (UniProt P31422); experiment: Antagonistic activity against Glutamate receptor in rat spinal cord at concentration of 25 uM.; assay type: functional, tissue-based; in short: as §1
[15] = molecular target: Substance-P receptor (Cavia porcellus) (UniProt P30547); experiment: Antagonistic activity against Substance P(6-11) receptor in guinea pig ileum at concentration of 10 uM.; assay type: functional, tissue-based; in short: as §2
[16] = molecular target: Substance-P receptor (Cavia porcellus) (UniProt P30547); experiment: Antagonistic activity against Substance P receptor in guinea pig ileum at concentration of 5 uM.; assay type: functional, tissue-based; in short: as §2
[17] = molecular target: Substance-P receptor (Cavia porcellus) (UniProt P30547); experiment: Antagonistic activity against Substance P(6-11) receptor in guinea pig ileum at concentration of 50 uM.; assay type: functional, tissue-based; in short: as §2
[18] = molecular target: Substance-P receptor (Cavia porcellus) (UniProt P30547); experiment: Antagonistic activity against Substance P receptor in guinea pig ileum at concentration of 50 uM.; assay type: functional, tissue-based; in short: as §2
[19] = molecular target: Substance-P receptor (Cavia porcellus) (UniProt P30547); experiment: In vitro percent agonist activity in guinea pig ileum.; assay type: functional, tissue-based
In short: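 Distal ileum from Dunkin-Hartley guinea pigs (300-350 g, either sex) in a 5-mL organ bath of Krebs solution at 37 °C, gassed with 95% O2/5% CO2. Dose-response curves were run on a 3-min cycle with 1-min agonist contact and washout. Agonist activity is expressed as a percentage of substance P.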

[20] = molecular target: Substance-P receptor (Cavia porcellus) (UniProt P30547); experiment: Antagonistic activity against Substance P(6-11) receptor in guinea pig ileum at concentration of 1 uM.; assay type: functional, tissue-based; in short: as §2
[21] = molecular target: Substance-P receptor (Cavia porcellus) (UniProt P30547); experiment: Antagonistic activity against Substance P in guinea pig ileum at concentration of 1 uM.; assay type: functional, tissue-based; in short: as §2
[22] = molecular target: Substance-P receptor (Cavia porcellus) (UniProt P30547); experiment: Antagonistic activity against Substance P in guinea pig ileum at concentration of 10 uM.; assay type: functional, tissue-based; in short: as §2

Change in amplitude response [3] [%] | Activity [4] [dose ratio] | Change in amplitude response [5] [%] | Change in amplitude response [6] [%] | Change in amplitude response [7] [%] | Change in amplitude response [8] [%] | Change in amplitude response [10] | SP [13] [%] | Activity [15] [dose ratio] | SMILES | other results
27 | 8.1 | -87 | -87 | 32 | -42 | -19% |  |  | COC(=O)[C@@H](CCSC)NC(=O)[C@H](CC(C)C)NC(=O)[C@@H](Cc1c[nH]c2ccccc12)NC(=O)[C@H](Cc1c[nH]c2ccccc12)NC(=O)[C@@H](Cc1c[nH]c2ccccc12)NC(=O)[C@H](CCC(N)=O)NC(=O)[C@H](CCC(N)=O)NC(=O)[C@@H]1CCCN1C(=O)[C@H](CCCCN)NC(=O)[C@@H]1CCCN1C(=O)[C@@H](N)CCCN=C(N)N | Change in amplitude response [1]: 29%; Change in amplitude response [2]: -3%; Change in amplitude response [9]: 21%
-37 | < 2 | -86 |  | 12 | -46 | -9% | 0 |  | COC(=O)[C@H](CCSC)NC(=O)[C@@H]1CCCN1C(=O)[C@H]1CCCN1C(=O)[C@H](Cc1ccccc1)NC(=O)[C@H](Cc1ccccc1)NC(=O)[C@H](CCC(N)=O)NC(=O)[C@H](CCC(N)=O)NC(=O)[C@@H]1CCCN1C(=O)[C@H](CCCCNC(=O)OCc1ccccc1)NC(=O)[C@@H]1CCCN1C(=O)[C@H](CCCN=C(N)N)NC(=O)OCc1ccccc1 | Activity [16]: < 2 dose ratio
2 |  | -100 |  |  | -67 | 29% and 39% | 0 |  | COC(=O)[C@H](CCSC)NC(=O)[C@@H]1CCCN1C(=O)[C@H]1CCCN1C(=O)[C@H](Cc1ccccc1)NC(=O)[C@H](Cc1ccccc1)NC(=O)[C@H](CCC(N)=O)NC(=O)[C@H](CCC(N)=O)NC(=O)[C@@H]1CCCN1C(=O)[C@@H](CCCCNC(=O)OCc1ccccc1)NC(=O)[C@H]1CCCN1C(=O)[C@@H](CCCN=C(N)N)NC(=O)OCc1ccccc1 | Activity [17]: < 2 dose ratio; Activity [18]: 3 dose ratio

The next lines start with the compound.

SMILES | Change in amplitude response [3] [%] | Activity [4] [dose ratio] | Change in amplitude response [5] [%] | Change in amplitude response [6] [%] | Change in amplitude response [7] [%] | Change in amplitude response [8] [%] | Change in amplitude response [10] | SP [13] [%] | Activity [15] [dose ratio] | other results
COC(=O)[C@@H](CCSC)NC(=O)[C@H](CC(C)C)NC(=O)CNC(=O)[C@@H](Cc1c[nH]c2ccccc12)NC(=O)[C@@H](Cc1c[nH]c2ccccc12)NC(=O)[C@H](CCC(N)=O)NC(=O)[C@H](CCC(N)=O)NC(=O)[C@@H]1CCCN1C(=O)[C@H](CCCCNC(=O)OCc1ccccc1)NC(=O)[C@@H]1CCCN1C(=O)[C@H](CCCN=C(N)N)NC(=O)OCc1ccccc1 (Cbz-RPK(Cbz)PQQ[dW][dW]GL[dM]-OMe) | 11 |  | -75 | -77 |  |  | 8.3% | 0 | 90 | Change in amplitude response [11]: -3%; Change in amplitude response [12]: -33%; Change in amplitude response [14]: -13%
COC(=O)[C@@H](CCSC)NC(=O)[C@H](CC(C)C)NC(=O)[C@@H](Cc1c[nH]c2ccccc12)NC(=O)[C@H](Cc1c[nH]c2ccccc12)NC(=O)[C@@H](Cc1c[nH]c2ccccc12)NC(=O)[C@H](CCC(N)=O)NC(=O)[C@H](CCC(N)=O)NC(=O)[C@@H]1CCCN1C(=O)[C@H](CCCCNC(=O)OCc1ccccc1)NC(=O)[C@@H]1CCCN1C(=O)[C@H](CCCN=C(N)N)NC(=O)OCc1ccccc1 |  |  |  |  |  |  |  |  |  | SP [19]: 0%
CSCC[C@@H](NC(=O)[C@H](CC(C)C)NC(=O)CNC(=O)[C@H](Cc1c[nH]c2ccccc12)NC(=O)[C@@H](Cc1c[nH]c2ccccc12)NC(=O)[C@H](CCC(N)=O)NC(=O)[C@H](CCC(N)=O)NC(=O)[C@@H]1CCCN1C(=O)[C@H](CCCCNC(=O)OCc1ccccc1)NC(=O)[C@@H]1CCCN1C(=O)[C@H](CCCN=C(N)N)NC(=O)OCc1ccccc1)C(=O)O |  |  |  |  |  |  |  | 0 | 18 | Activity [20]: 1.8 dose ratio; Activity [21]: 1.1 dose ratio; Activity [22]: 14.6 dose ratio
